The record followed here is ChEMBL document CHEMBL1687909, “Design, synthesis, and biological evaluation of new cinnamic derivatives as antituberculosis agents” (J Med Chem, 2011).

In general, MIC refers to the smallest concentration in the dilution series that meets the test's criterion for growth inhibition. A lower MIC goes with greater potency. A word on the IC50: it is the concentration that gives 50% inhibition.

In brackets after ≈: the same amount, converted by molar mass. Activity calls are given as the source filed them.

The subject of assay [1] is Mycobacterium tuberculosis. As to the kind of experiment: Antituberculosis activity against Mycobacterium tuberculosis H37Rv after 7 days by MTT assay. The format is functional. The settings on record: 168 h. In outline:
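Colorimetric MTT microassay: serial 2-fold dilutions from DMSO stocks in Middlebrook 7H9 broth, bacterial suspension in 7H9 added. After 6 days, MTT (1 mg/mL) added; 1 day later solubilization buffer, OD 570 nm. MIC = lowest concentration inhibiting growth, untreated bacilli as growth control.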
On the technique in general: Tetrazolium assays rely on reduction of a dye to a coloured formazan, in cell work by metabolically active cells.

Assay [2] deals with THP-1. Nature of the assay: Cytotoxicity against human THP1 cells after 72 hrs by MTT assay. To be noted: THP-1, 72 h. It is filed as cell-based.
A short description of assay [3]: Selectivity index, ratio of IC50 for human THP1 cells to MIC for Mycobacterium tuberculosis H37Rv. The format is functional, THP-1.
Assay [4] concerns Mycobacterium tuberculosis. Nature of the assay: Antimycobacterial activity against Mycobacterium tuberculosis assessed as inhibition of mycolic acid biosynthesis by TLC. It is filed as functional, organism-based. The essentials: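 Cells saponified in 40% KOH/methoxyethanol overnight at 100 °C, acidified with H2SO4, lipids ether-extracted, fatty acids methylated; methyl esters resolved by silica TLC in dichloromethane, phosphorimaged.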

In assay [5] the test system is Mycobacterium tuberculosis. Nature of the assay: Selectivity ratio of MIC for isoniazid to compound for Mycobacterium tuberculosis 1400. It is filed as functional.
The subject of assay [6] is Mycobacterium tuberculosis. Nature of the assay: Selectivity ratio of MIC for isoniazid to compound for Mycobacterium tuberculosis MYC5165. It is filed as functional.

Turning to `COc1ccc(/C=C/C(=O)N/N=c2/[nH]ncc3ccccc23)cc1`, the MIC in assay [1] turned out to be 50 µM (≈ 16 µg/mL). For the same compound, the midpoint of inhibition in assay [2], the IC50, lay at 437 µM. The “Selectivity Index” value in assay [3] was determined as 8.

`FC(F)(F)Oc1ccc(C2CC2c2nnc3c4ccccc4cnn23)cc1` (racemic) registered an MIC in assay [1] of 170 µM (≈ 63 µg/mL).

Compound `CCOc1ccc(/C=C/C(=O)N/N=c2/[nH]ncc3ccccc23)cc1` came in with an MIC in assay [1] of 12 µM (≈ 4.01 µg/mL).

`FC(F)(F)COc1ccc(C2CC2c2nnc3c4ccccc4cnn23)cc1` (racemic) returned an MIC in assay [1] of 1300 µM (≈ 500 µg/mL).

As to `CC(C)=CCC/C(C)=C/COc1ccc(/C=C/C(=O)NNC(=O)c2ccncc2)cc1`, in assay [1], it took 1.9 µM (≈ 0.797 µg/mL) to inhibit growth (MIC). Moreover, the half-inhibitory concentration (IC50) in assay [2] was 43 µM. Moreover, in assay [3], the “Selectivity Index” value stood at 22. The inhibition result in assay [4] was “Active”.

In assay [1], `CCOc1ccc(/C=C/C(=O)NNC(=O)c2ccncc2)cc1` yielded an MIC of 1.3 µM (≈ 0.405 µg/mL). Besides, the inhibition entry in assay [4] was “Active”.

Consider `COc1ccc(/C=C/C(=O)NNC(=O)c2ccncc2)cc1`, for which 0.3 µM (≈ 0.0892 µg/mL) was the least that counted as inhibitory in assay [1] (MIC). For the same compound, in assay [2], the IC50 worked out at 168 µM. For the same compound, the “Selectivity Index” value in assay [3] was determined as 560. For the same compound, the inhibition entry in assay [4] was “Active”.

For the compound `O=C(/C=C/c1ccc(OC(F)(F)F)cc1)N/N=c1/[nH]ncc2ccccc12`, the minimal inhibitory concentration (MIC) in assay [1] was determined as 21 µM (≈ 7.86 µg/mL).

In assay [1], `FC(F)(F)Oc1ccc(/C=C/c2nnc3c4ccccc4cnn23)cc1` showed an MIC of 702 µM (≈ 250 µg/mL).

In the case of `COc1ccc(C2CC2c2nnc3c4ccccc4cnn23)cc1` (racemic), 395 µM (≈ 125 µg/mL) was the least that counted as inhibitory in assay [1] (MIC).

For `NNC(=O)c1ccncc1` [ISONIAZID], the MIC in assay [1] is 0.6 µM (≈ 0.0823 µg/mL). In assay [2], this compound yielded an IC50 above 3650 µM. Moreover, the “Selectivity Index” value in assay [3] is on record as above 6081.

In the case of `CC(C)=CCC/C(C)=C/COc1ccc(/C=C/c2nnc3c4ccccc4cnn23)cc1`, the MIC in assay [1] was determined as 19 µM (≈ 8.07 µg/mL). In addition, in assay [2], the IC50 stood at 259 µM. In addition, the “Selectivity Index” value in assay [3] came out at 13.

`CC(C)=CCOc1ccc(/C=C/c2nnc3c4ccccc4cnn23)cc1`: in assay [1], 1.4 µM (≈ 0.499 µg/mL) was the least that counted as inhibitory (MIC). For the same compound, the IC50 in assay [2] was 449 µM. Moreover, the “Selectivity Index” value in assay [3] was 320. The results for the Ratio in assay [5] and in assay [6] were 100 and 1800, respectively.

As to `FC(F)(F)COc1ccc(/C=C/c2nnc3c4ccccc4cnn23)cc1`, in assay [1], the lowest concentration to inhibit growth (MIC) was 170 µM (≈ 63 µg/mL).

The compound `CC(C)=CCC/C(C)=C/COc1ccc(/C=C/C(=O)N/N=c2/[nH]ncc3ccccc23)cc1` yielded an MIC in assay [1] of 72 µM (≈ 31.9 µg/mL). In assay [2], this compound returned an IC50 of 56 µM. Moreover, in assay [3], the “Selectivity Index” value is listed as 0.8.

The compound `COc1ccc(/C=C/C(=O)N[C@@H]2CONC2=O)cc1` came in with an MIC in assay [1] of 950 µM (≈ 249 µg/mL).

`O=C(/C=C/c1ccc(OCC(F)(F)F)cc1)NNC(=O)c1ccncc1`: inhibition of growth in assay [1] (MIC) required 2.2 µM (≈ 0.804 µg/mL). Moreover, the inhibition result in assay [4] was “Active”.

Regarding `CC(C)=CCC/C(C)=C/COc1ccc(C2CC2c2nnc3c4ccccc4cnn23)cc1` (racemic), in assay [1], the MIC came out at 28 µM (≈ 12.3 µg/mL).

The compound `CCOc1ccc(C2CC2c2nnc3c4ccccc4cnn23)cc1` (racemic) returned an MIC in assay [1] of 378 µM (≈ 125 µg/mL).

In turn, `CCOc1ccc(/C=C/c2nnc3c4ccccc4cnn23)cc1` gave an MIC in assay [1] of 39 µM (≈ 12.3 µg/mL).

Compound `O=C(/C=C/c1ccc(OC(F)(F)F)cc1)NNC(=O)c1ccncc1` had an MIC in assay [1] of 1.1 µM (≈ 0.386 µg/mL). In addition, in assay [4], the inhibition result was “Active”.

In assay [1], `COc1ccc(/C=C/c2nnc3c4ccccc4cnn23)cc1` displayed an MIC of 53 µM (≈ 16 µg/mL). The compound further displayed an IC50 in assay [2] of 695 µM. The “Selectivity Index” value in assay [3] was 13.

`O=C(/C=C/c1ccc(OCC(F)(F)F)cc1)N/N=c1/[nH]ncc2ccccc12`: it took 20 µM (≈ 7.77 µg/mL) to inhibit growth in assay [1] (MIC).

In assay [1], `CC(C)=CCOc1ccc(/C=C/C(=O)NNC(=O)c2ccncc2)cc1` came in with an MIC of 2.3 µM (≈ 0.808 µg/mL). The compound further registered an IC50 in assay [2] of 256 µM. In addition, in assay [3], the “Selectivity Index” value is recorded as 111. The inhibition result in assay [4] is “Active”.

Compound `CC(C)=CCOc1ccc(/C=C/C(=O)N/N=c2/[nH]ncc3ccccc23)cc1` had an MIC in assay [1] of 21 µM (≈ 7.86 µg/mL). The IC50 in assay [2] was 26 µM. For the same compound, in assay [3], the “Selectivity Index” value is recorded as 1.

With `CC(C)=CCOc1ccc(C2CC2c2nnc3c4ccccc4cnn23)cc1` (racemic), in assay [1], the MIC stood at 21 µM (≈ 7.78 µg/mL).
